From ChEMBL document CHEMBL1138564, “Microwave-induced synthesis and anti-microbial activities of 7,10,11,12-tetrahydrobenzo[c]acridin-8(9H)-one derivatives” (2009)
≈ marks a conversion by molar mass, not a printed value. Calls of active or inactive are those of the source. The calls are words filed in the database; no cut-off is given here.

Columns and labels:
Type in all cases: functional
[1] = test system: Bacillus cereus; assay: Antimicrobial activity against Bacillus cereus NCIM 2155 at 1000 ug/disk after 24 hrs by disk diffusion method
Summary of the method: (§1)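 Disc diffusion on Mueller–Hinton agar. 100 µl of bacterial suspension at 10⁸ CFU/ml is spread on the plate. Discs carry test compounds at two loadings, dissolved in DMSO; DMSO alone serves as negative control. Ofloxacin disc is the positive reference. Plates are incubated at 37 °C for 24 h, and the inhibition zone diameter is measured.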

[2] = test system: Staphylococcus; assay: Antimicrobial activity against Staphylococcus albus NCIM 2178 at 500 ug/disk after 24 hrs by disk diffusion method
Summary of the method: (§2)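 Disc diffusion. 100 µl of bacterial suspension at 10⁸ CFU/ml was spread on Mueller–Hinton agar. Discs loaded with test compound dissolved in DMSO were placed on the lawn, with a DMSO-only disc as negative control. Plates were incubated at 37 °C for 24 h, and the inhibition zone diameter was measured.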

[3] = test system: Rhodotorula mucilaginosa; assay: Antimicrobial activity against Rhodotorula rubra NCIM 3174 at 500 ug/disk after 72 hrs by disk diffusion method; details: NCIM 3174, 72 h, read-out: DIZ
Summary of the method: (§3)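 Fungal disc diffusion. 100 µl of suspension at 10⁶ CFU/ml was spread on Sabouraud's dextrose agar. Discs carrying test compound in DMSO were applied, with a DMSO-only disc as negative control. Plates were incubated at 27 °C for 72 h, and the zone of inhibition diameter was measured.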

[4] = test system: Proteus vulgaris; assay: Antimicrobial activity against Proteus vulgaris NCIM 2027 at 1000 ug/disk after 24 hrs by disk diffusion method; summary of the method: as §1
[5] = test system: Escherichia coli; assay: Antimicrobial activity against Escherichia coli NCIM 2065 at 1000 ug/disk after 24 hrs by disk diffusion method; details: NCIM 2065, 24 h, read-out: DIZ; summary of the method: as §1
[6] = test system: Rhodococcus corynebacterioides; assay: Antimicrobial activity against Corynebacterium rubrum NCIM 2252 at 500 ug/disk after 24 hrs by disk diffusion method; details: Rhodococcoides corynebacterioides; summary of the method: as §1
[7] = test system: Aspergillus flavus; assay: Antimicrobial activity against Aspergillus flavus NCIM 902 after 72 hrs by serial dilution method; details: NCIM 535, 72 h, in the assay text read “NCIM 535” for “NCIM 902”
Summary of the method: (§4)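 MIC by broth dilution in Sabouraud's dextrose broth, only for fungi sensitive in disc diffusion. Two-fold serial dilutions of compounds are made in 1 ml broth per tube, range 3.9 to 1000. Inoculated tubes are incubated at 27 °C for 72 h.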

[8] = test system: Salmonella typhimurium; assay: Antimicrobial activity against Salmonella Typhimurium NCIM 2501 at 1000 ug/disk after 24 hrs by disk diffusion method; details: Salmonella enterica subsp. enterica serovar Typhimurium; summary of the method: as §2
[9] = test system: Bacillus subtilis; assay: Antimicrobial activity against Bacillus subtilis NCIM 2063 at 1000 ug/disk after 24 hrs by disk diffusion method; details: NCIM 2063, 24 h, read-out: DIZ; summary of the method: as §1
[10] = test system: Aspergillus parasiticus; assay: Antimicrobial activity against Aspergillus parasiticus NCIM 904 after 72 hrs by serial dilution method; details: NCIM 904, 72 h; summary of the method: as §4
[11] = test system: Bacillus cereus; assay: Antimicrobial activity against Bacillus cereus NCIM 2155 at 500 ug/disk after 24 hrs by disk diffusion method; summary of the method: as §1
[12] = test system: Penicillium chrysogenum; assay: Antimicrobial activity against Penicillium chrysogenum NCIM 707 at 500 ug/disk after 72 hrs by disk diffusion method
Summary of the method: (§5)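 Disc diffusion on Sabouraud's dextrose agar. 100 µl of fungal suspension at 10⁶ CFU/ml is spread on the plate. Discs carry test compounds at two loadings in DMSO; DMSO alone is the negative control. Clotrimazole disc is the positive reference. Plates are incubated at 27 °C for 72 h, and the zone of inhibition diameter is measured.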

[13] = test system: Aliivibrio fischeri; assay: Antimicrobial activity against Vibrio fischeri NCIM 2154 at 500 ug/disk after 24 hrs by disk diffusion method; summary of the method: as §2
[14] = test system: Salmonella typhimurium; assay: Antimicrobial activity against Salmonella Typhimurium NCIM 2501 at 500 ug/disk after 24 hrs by disk diffusion method; details: Salmonella enterica subsp. enterica serovar Typhimurium; summary of the method: as §2
[15] = test system: Staphylococcus; assay: Antimicrobial activity against Staphylococcus albus NCIM 2178 at 1000 ug/disk after 24 hrs by disk diffusion method; summary of the method: as §2
[16] = test system: Trichoderma viride; assay: Antimicrobial activity against Trichoderma viride NCIM 1195 after 72 hrs by serial dilution method; details: NCIM 1195, 72 h
Summary of the method: (§6)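 MIC by broth dilution in Sabouraud's dextrose broth, run only on fungi found sensitive in the disc assay. Twofold serial dilutions were made in 1 ml broth per tube, covering 3.9 to 1000. Inoculated tubes were incubated at 27 °C for 72 h.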

[17] = test system: Proteus vulgaris; assay: Antimicrobial activity against Proteus vulgaris NCIM 2027 at 500 ug/disk after 24 hrs by disk diffusion method; summary of the method: as §1
[18] = test system: Rhodococcus corynebacterioides; assay: Antimicrobial activity against Corynebacterium rubrum NCIM 2252 at 1000 ug/disk after 24 hrs by disk diffusion method; details: Rhodococcoides corynebacterioides; summary of the method: as §1
[19] = test system: Lipomyces lipofer; assay: Antimicrobial activity against Lipomyces lipofer NCIM 3252 at 1000 ug/disk after 72 hrs by disk diffusion method; summary of the method: as §5
[20] = test system: Aspergillus fumigatus; assay: Antimicrobial activity against Aspergillus fumigatus NCIM 902 at 500 ug/disk after 72 hrs by disk diffusion method; summary of the method: as §5
[21] = test system: Trichoderma viride; assay: Antimicrobial activity against Trichoderma viride NCIM 1195 at 1000 ug/disk after 72 hrs by disk diffusion method; details: NCIM 1195, 72 h, read-out: DIZ; summary of the method: as §3
[22] = test system: Rhodotorula mucilaginosa; assay: Antimicrobial activity against Rhodotorula rubra NCIM 3174 at 1000 ug/disk after 72 hrs by disk diffusion method; details: NCIM 3174, 72 h, read-out: DIZ; summary of the method: as §3
[23] = test system: Aspergillus flavus; assay: Antimicrobial activity against Aspergillus flavus NCIM 902 at 1000 ug/disk after 72 hrs by disk diffusion method; details: NCIM 902, 72 h, read-out: DIZ; summary of the method: as §5
[24] = test system: Escherichia coli; assay: Antimicrobial activity against Escherichia coli NCIM 2065 after 24 hrs by serial dilution method; details: NCIM 2065, 24 h
Summary of the method: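 Broth dilution MIC in nutrient broth, run only for organisms found sensitive in disc diffusion. Compounds are two-fold serially diluted in 1 ml sterile broth per tube, spanning 3.9 to 1000. Inoculated tubes are incubated at 37 °C for 24 h.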

[25] = test system: Aspergillus flavus; assay: Antimicrobial activity against Aspergillus flavus NCIM 902 at 500 ug/disk after 72 hrs by disk diffusion method; details: NCIM 902, 72 h, read-out: DIZ; summary of the method: as §5
[26] = test system: Pseudomonas aeruginosa; assay: Antimicrobial activity against Pseudomonas aeruginosa NCIM 2200 at 1000 ug/disk after 24 hrs by disk diffusion method; summary of the method: as §1
[27] = test system: Pseudomonas aeruginosa; assay: Antimicrobial activity against Pseudomonas aeruginosa NCIM 2200 at 500 ug/disk after 24 hrs by disk diffusion method; summary of the method: as §2
[28] = test system: Klebsiella aerogenes; assay: Antimicrobial activity against Klebsiella aerogenes NCIM 2239 at 500 ug/disk after 24 hrs by disk diffusion method; summary of the method: as §1
[29] = test system: Aspergillus parasiticus; assay: Antimicrobial activity against Aspergillus parasiticus NCIM 904 at 1000 ug/disk after 72 hrs by disk diffusion method; details: NCIM 904, 72 h, read-out: DIZ; summary of the method: as §5
[30] = test system: Bacillus subtilis; assay: Antimicrobial activity against Bacillus subtilis NCIM 2063 at 500 ug/disk after 24 hrs by disk diffusion method; details: NCIM 2063, 24 h, read-out: DIZ; summary of the method: as §1
[31] = test system: Rhodotorula mucilaginosa; assay: Antimicrobial activity against Rhodotorula rubra NCIM 3174 after 72 hrs by serial dilution method; details: NCIM 3174, 72 h; summary of the method: as §6
[32] = test system: Aliivibrio fischeri; assay: Antimicrobial activity against Vibrio fischeri NCIM 2154 after 24 hrs by serial dilution method; details: NCIM 2154, 24 h

Row | MIC [7] [µg/mL] | MIC [10] [µg/mL] | MIC [16] [µg/mL] | MIC [24] [µg/mL] | SMILES | diameter of the inhibition zone (DIZ) [2] | zone of inhibition at 500 µg/disc [3] [mm] | diameter of the inhibition zone (DIZ) [4] | zone of inhibition at 1000 µg/disc [5] [mm] | diameter of the inhibition zone (DIZ) [8] | zone of inhibition at 1000 µg/disc [9] [mm] | diameter of the inhibition zone (DIZ) [12] | diameter of the inhibition zone (DIZ) [14] | diameter of the inhibition zone (DIZ) [15] | diameter of the inhibition zone (DIZ) [17] | diameter of the inhibition zone (DIZ) [19] | zone of inhibition at 1000 µg/disc [21] [mm] | zone of inhibition at 1000 µg/disc [22] [mm] | zone of inhibition at 1000 µg/disc [23] [mm] | zone of inhibition at 500 µg/disc [25] [mm] | diameter of the inhibition zone (DIZ) [26] | further results
1 | 31.2 (≈ 91.4 µM) | 62.5 (≈ 183 µM) | 62.5 (≈ 183 µM) | 125 (≈ 366 µM) | O=C1CCCC2=C1C(c1ccccc1O)c1ccc3ccccc3c1N2 (stereo not drawn) | inactive | 11 | inactive | 9 | inactive | 10 | inactive | inactive | inactive | inactive | inactive | 10 | 13 | 11 | 8 | inactive | zone of inhibition at 1000 µg/disc ([1]; NCIM 2155, 24 h, read-out: DIZ): 8 mm; diameter of the inhibition zone (DIZ) [6]: inactive; zone of inhibition at 500 µg/disc ([11]; NCIM 2155, 24 h, read-out: DIZ): 7 mm; diameter of the inhibition zone (DIZ) [13]: inactive; diameter of the inhibition zone (DIZ) [18]: inactive; diameter of the inhibition zone (DIZ) [20]: inactive; diameter of the inhibition zone (DIZ) [27]: inactive; diameter of the inhibition zone (DIZ) [28]: inactive; zone of inhibition at 1000 µg/disc [29]: 10 mm; zone of inhibition at 500 µg/disc [30]: 8 mm; MIC [31]: 15.6 µg/mL (≈ 45.7 µM)
2 | 62.5 (≈ 174 µM) | 15.6 (≈ 43.4 µM) | 125 (≈ 347 µM) | 62.5 (≈ 174 µM) | O=C1CCCC2=C1C(c1cccc(Cl)c1)c1ccc3ccccc3c1N2 (stereo not drawn) | inactive | 8 | inactive | 9 | inactive | 11 | inactive | inactive | inactive | inactive | inactive | 10 | 10 | 11 | 9 | inactive | MIC [32]: 62.5 µg/mL (≈ 174 µM); diameter of the inhibition zone (DIZ) [1]: inactive; zone of inhibition at 500 µg/disc ([6]; NCIM 2252, 24 h, read-out: DIZ): 7 mm; diameter of the inhibition zone (DIZ) [11]: inactive; zone of inhibition at 500 µg/disc ([13]; NCIM 2154, 24 h, read-out: DIZ): 9 mm; zone of inhibition at 1000 µg/disc ([18]; NCIM 2252, 24 h, read-out: DIZ): 9 mm; zone of inhibition at 500 µg/disc ([20]; NCIM 902, 72 h, read-out: DIZ): 8 mm; diameter of the inhibition zone (DIZ) [27]: inactive; diameter of the inhibition zone (DIZ) [28]: inactive; zone of inhibition at 1000 µg/disc [29]: 13 mm; zone of inhibition at 500 µg/disc [30]: 8 mm; MIC [31]: 62.5 µg/mL (≈ 174 µM)
